According to ChEMBL document CHEMBL1128498, “Synthesis and antitumor activity of various 6-demethylmitomycins and 6-demethyl-6-halomitomycins” (1995):

Legend:
Mus musculus [1] = species: Mus musculus; assay: 50% inhibition of solid tumor growth (Sarcoma 180 cells) in mice; format: functional
How it was run: (§1)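 Sarcoma 180 cells inoculated sc into the axillary region of ddY mice on day 0; compound given iv on day 1. Tumor volume compared treated versus control (T/C). ED50 is the dose giving 50% inhibition of tumor growth, from the dose-response curve. Optimal dose also recorded.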

Mus musculus [2] = species: Mus musculus; assay: T/C value was measured as tumor volume in the treated versus control mice.; format: functional; how it was run: as §1
[3] = Optimal dose was measured against sarcoma 180 cell in mice; format: functional, Mus musculus; how it was run: as §1
HeLa = assay: Inhibition of HeLa S3 cell growth relative to mitomycin C action (ratio of IC50 values); format: functional, Homo sapiens
How it was run: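 HeLa S3 cells plated on day 0 and exposed to drug for 1 h on day 1. IC50 is the concentration giving 50% growth inhibition, taken from the concentration-response curve. Reported as IC50 of test compound divided by IC50 of mitomycin C.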

Structure (SMILES) | ED50 (Mus musculus [1]) [mg/kg] | T/C (Mus musculus [2]) | OD [3] [mg/kg] | IC50 ratio (HeLa)
COC1=CC(=O)C2=C(C1=O)[C@@H](COC(N)=O)[C@@]1(OC)[C@@H]3[C@H](CN21)N3C (stereo not given in full) | 7.1 | 0.36 | 10 | 0.29
COC1=CC(=O)C2=C(C1=O)[C@H](COC(N)=O)[C@@]1(O)[C@@H]3[C@H](CN21)N3C (stereo not given in full) | 11 | 0.31 | 20 | 16
COC1=C(Br)C(=O)C2=C(C1=O)[C@@H](COC(N)=O)[C@@]1(OC)[C@H]3N[C@H]3CN21 | 8.4 | 0.47 | 14 | 1.9
CN1[C@H]2[C@@H]1CN1C3=C(C(=O)C(N)=C(Br)C3=O)[C@H](COC(N)=O)[C@@]21O (stereo not given in full) | – | 0.55 | 30 | >35
CC1=C(N)C(=O)C2=C(C1=O)N1C[C@H]3[C@H](N3C)[C@]1(O)[C@H]2COC(N)=O (stereo not given in full) | – | 0.59 | 100 | >20
CN1[C@H]2[C@@H]1CN1C3=C(C(=O)C(N)=CC3=O)[C@H](COC(N)=O)[C@@]21O (stereo not given in full) | 33 | 0.26 | 100 | >71
CO[C@@]12[C@H](COC(N)=O)C3=C(C(=O)C=C(N)C3=O)N1C[C@@H]1N[C@@H]12 | 2.6 | 0.25 | 5 | 3.2
COC1=CC(=O)C2=C(C1=O)[C@@H](COC(N)=O)[C@@]1(OC)[C@H]3N[C@H]3CN21 | 1.6 | 0.45 | 2 | 0.3
CN1[C@H]2[C@@H]1CN1C3=C(C(=O)C(N)=C(Cl)C3=O)[C@H](COC(N)=O)[C@@]21O (stereo not given in full) | 17 | 0.43 | 20 | >20
COC1=C(Br)C(=O)C2=C(C1=O)[C@@H](COC(N)=O)[C@@]1(OC)[C@@H]3[C@H](CN21)N3C (stereo not given in full) | – | 0.97 | 14 | >4.8
CO[C@@]12[C@H](COC(N)=O)C3=C(C(=O)C(Cl)=C(N)C3=O)N1C[C@@H]1N[C@@H]12 | 1.4 | 0.14 | 2.7 | 0.37
COC1=C(Br)C(=O)C2=C(C1=O)[C@H](COC(N)=O)[C@@]1(O)[C@@H]3[C@H](CN21)N3C (stereo not given in full) | 22 | 0.44 | 30 | >3.7
CO[C@@]12[C@H](COC(N)=O)C3=C(C(=O)C(Cl)=C(N)C3=O)N1C[C@H]1[C@@H]2N1C (stereo not given in full) | 2.3 | 0.11 | 4 | 0.76
CO[C@@]12[C@H](COC(N)=O)C3=C(C(=O)C(Br)=C(N)C3=O)N1C[C@H]1[C@@H]2N1C (stereo not given in full) | – | 0.63 | 4 | 1.9
CO[C@@]12[C@H](COC(N)=O)C3=C(C(=O)C=C(N)C3=O)N1C[C@H]1[C@@H]2N1C (stereo not given in full) | 8.4 | 0.08 | 20 | 16
COC1=C(Cl)C(=O)C2=C(C1=O)[C@H](COC(N)=O)[C@@]1(O)[C@@H]3[C@H](CN21)N3C (stereo not given in full) | – | 0.62 | 20 | 11
COC1=C(Cl)C(=O)C2=C(C1=O)[C@@H](COC(N)=O)[C@@]1(OC)[C@H]3N[C@H]3CN21 | – | – | – | 2.5
COC1=C(C)C(=O)C2=C(C1=O)[C@@H](COC(N)=O)[C@@]1(OC)[C@H]3N[C@H]3CN21 [MITOMYCIN A] | 1.3 | 0.2 | 1.8 | 0.0035
COC1=C(C)C(=O)C2=C(C1=O)[C@H](COC(N)=O)[C@@]1(O)[C@@H]3[C@H](CN21)N3C (stereo not given in full) [MITOMYCIN B] | 2.8 | 0.37 | 4 | 0.29
CO[C@@]12[C@H](COC(N)=O)C3=C(C(=O)C(C)=C(N)C3=O)N1C[C@@H]1N[C@@H]12 [MITOMYCIN] | 1.6 | 0.27 | 3.1 | 0.49
COC1=C(C)C(=O)C2=C(C1=O)[C@@H](COC(N)=O)[C@@]1(OC)[C@@H]3[C@H](CN21)N3C (stereo not given in full) [N-METHYL-MITOMYCIN A] | 6.5 | 0.32 | 8 | <0.031
CO[C@@]12[C@H](COC(N)=O)C3=C(C(=O)C(C)=C(N)C3=O)N1C[C@H]1[C@@H]2N1C (stereo not given in full) [PORFIROMYCIN] | 16 | 0.23 | 40 | 9.5
